ChEMBL document CHEMBL4828721, “Substituted dienes prepared from betulinic acid - Synthesis, cytotoxicity, mechanism of action, and pharmacological parameters” (Eur J Med Chem, 2021)
Active and inactive are the calls of the source. The calls are words filed in the database; no cut-off is given here.

Legend:
[1] = tested on: CCRF-CEM; test: Cell cycle arrest in human CCRF-CEM cells assessed as accumulation of cells at S phase at 5 times IC50 measured after 24 hrs by propidium iodide staining based flow cytometry analysis (Rvb= 38.17%); assay type: functional
[2] = tested on: CCRF-CEM; test: Induction of cell cycle arrest in human CCRF-CEM cells assessed as downregulation of cyclin D1 protein expression at 5 times IC50 measured after 24 hrs by western blot analysis; assay type: functional, cell-based
Summary of the method: (§1)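 Protein (15 µg/lane) was resolved by 10% SDS-PAGE and transferred to nitrocellulose. Blocked in 5% milk/TBST, then probed overnight at 4 °C with primary antibodies (1:1000) and HRP secondaries. Detected by ECL, with β-actin as loading control.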

[3] = tested on: CCRF-CEM; test: Induction of apoptosis in human CCRF-CEM cells assessed as late apoptotic cells at 5 times IC50 measured after 24 hrs by Annexin V-FITC/PI staining based flow cytometry analysis (Rvb= 1.4%); assay type: functional
[4] = tested on: CCRF-CEM; test: Induction of apoptosis in human CCRF-CEM cells assessed as activation of caspase 9 at 5 times IC50 measured after 24 hrs by western blot analysis; assay type: functional, cell-based; summary of the method: as §1
[5] = tested on: CCRF-CEM; test: Cell cycle arrest in human CCRF-CEM cells assessed as accumulation of cells at G0/G1 phase at 5 times IC50 measured after 24 hrs by propidium iodide staining based flow cytometry analysis (Rvb= 40.20%); assay type: functional
[6] = tested on: CCRF-CEM; test: Inhibition of RNA synthesis in human CCRF-CEM cells at IC50 by […] incorporation assay (Rvb= 36.54%); assay type: functional; set-up: scale not given: the % may be the effect or the level left
[7] = Cytotoxicity against human HCT116 p53-null cells assessed as reduction in cell viability measured after 72 hrs by MTS assay; assay type: functional, cell-based
[8] = Stability in human plasma assessed as parent compound remaining at 2 uM incubated for 120 mins by RF-MS analysis; assay type: ADME, cell-free; settings: read-out: Stability
[9] = Efflux ratio of apparent permeability across basolateral to apical side to apparent permeability across apical to basolateral side in human Caco2 cells at pH 7.4 at 10 micromol/L measured after 2 hrs by RF-MS analysis; assay type: ADME, cell-based; settings: Caco-2, pH 7.4, dose 10 µmol/L
Summary of the method: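 Efflux ratio is Papp(B→A)/Papp(A→B) from bidirectional transport across Caco-2 (2 h) or MDCK-MDR1 (1 h) monolayers. Compound was dosed in HBSS pH 7.4 and quantified by RapidFire MS/MS. Run in duplicates. ER > 2 was taken as a potential P-gp substrate.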

[10] = tested on: CCRF-CEM; test: Induction of apoptosis in human CCRF-CEM cells assessed as live cells at IC50 measured after 24 hrs by Annexin V-FITC/PI staining based flow cytometry analysis (Rvb= 96.7%); assay type: functional
[11] = tested on: U2OS; test: Cytotoxicity against human U2OS cells assessed as reduction in cell viability measured after 72 hrs by MTS assay; assay type: functional, cell-based
[12] = tested on: CCRF-CEM; test: Induction of apoptosis in human CCRF-CEM cells assessed as induction of PARP cleavage at 5 times IC50 measured after 24 hrs by western blot analysis; assay type: functional, cell-based; summary of the method: as §1
[13] = tested on: CCRF-CEM; test: Induction of apoptosis in human CCRF-CEM cells assessed as activation of caspase 8 at 5 times IC50 measured after 24 hrs by western blot analysis; assay type: functional, cell-based; summary of the method: as §1
[14] = Cytotoxicity against paclitaxel resistant human K562-Tax cells assessed as reduction in cell viability measured after 72 hrs by MTS assay; assay type: functional, cell-based
[15] = tested on: CCRF-CEM; test: Cell cycle arrest in human CCRF-CEM cells assessed as accumulation of cells at S phase at IC50 measured after 24 hrs by propidium iodide staining based flow cytometry analysis (Rvb= 38.17%); assay type: functional
[16] = tested on: CCRF-CEM; test: Cytotoxicity against human CCRF-CEM cells assessed as reduction in cell viability measured after 72 hrs by MTS assay; assay type: functional, cell-based
[17] = tested on: CCRF-CEM; test: Inhibition of RNA synthesis in human CCRF-CEM cells at 5 times IC50 by […] incorporation assay (Rvb= 36.54%); assay type: functional; set-up: scale not given: the % may be the effect or the level left
[18] = Stability in human plasma assessed as parent compound remaining at 2 uM incubated for 30 mins by RF-MS analysis; assay type: ADME, cell-free; settings: read-out: Stability
[19] = tested on: CCRF-CEM; test: Induction of mitotic arrest in human CCRF-CEM cells assessed as phosphorylation of histone H3 at Ser10 at IC50 measured after 24 hrs by propidium iodide staining based flow cytometry analysis (Rvb= 1.72%); assay type: functional
[20] = tested on: CCRF-CEM; test: Cell cycle arrest in human CCRF-CEM cells assessed as accumulation of cells at sub G1 phase at IC50 measured after 24 hrs by propidium iodide staining based flow cytometry analysis (Rvb= 2.77%); assay type: functional
[21] = Apparent permeability of the compound in human Caco2 cells assessed as recovery rate at pH 7.4 at 10 micromol/L measured after 1 hr by RF-MS analysis; assay type: ADME, cell-based; settings: Caco-2, pH 7.4, dose 10 µmol/L, read-out: Activity
[22] = tested on: CCRF-CEM; test: Induction of mitotic arrest in human CCRF-CEM cells assessed as phosphorylation of histone H3 at Ser10 at 5 times IC50 measured after 24 hrs by propidium iodide staining based flow cytometry analysis (Rvb= 1.72%); assay type: functional
[23] = tested on: CCRF-CEM; test: Inhibition of DNA synthesis in human CCRF-CEM cells at IC50 by BrdU incorporation assay (Rvb= 41.56%); assay type: functional; set-up: scale not given: the % may be the effect or the level left
[24] = tested on: CCRF-CEM; test: Induction of cell cycle arrest in human CCRF-CEM cells assessed as upregulation of p21 protein expression at 5 times IC50 measured after 24 hrs by western blot analysis; assay type: functional, cell-based; summary of the method: as §1
[25] = tested on: CCRF-CEM; test: Induction of apoptosis in human CCRF-CEM cells assessed as early apoptotic cells at IC50 measured after 24 hrs by Annexin V-FITC/PI staining based flow cytometry analysis (Rvb= 1.6%); assay type: functional
[26] = tested on: HCT-116; test: Cytotoxicity against human HCT-116 cells assessed as reduction in cell viability measured after 72 hrs by MTS assay; assay type: functional, cell-based; settings: HCT-116, 72 h
[27] = Fraction bound in human plasma at 10 uM measured after 4 hrs by RF-MS based rapid equilibrium dialysis method
[28] = Apparent permeability of the compound in dog MDCK-MDR1 cells assessed as recovery rate at pH 7.4 at 10 micromol/L measured after 1 hr by RF-MS analysis; assay type: ADME, cell-based, Canis lupus familiaris; settings: MDCK-MDR1, pH 7.4, dose 10 µmol/L, read-out: Activity
[29] = tested on: CCRF-CEM; test: Cell cycle arrest in human CCRF-CEM cells assessed as accumulation of cells at sub G1 phase at 5 times IC50 measured after 24 hrs by propidium iodide staining based flow cytometry analysis (Rvb= 2.77%); assay type: functional
[30] = Apparent permeability of the compound in dog MDCK-MDR1 cells at pH 7.4 at 10 micromol/L measured after 1 hr by RF-MS analysis; assay type: ADME, cell-based, Canis lupus familiaris; settings: MDCK-MDR1, pH 7.4, dose 10 µmol/L
Summary of the method: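 Caco-2 and MDCK-MDR1 cells grown on polyester Transwell filters (0.4 and 1 µm pores) in DMEM pH 7.4 with 10% FBS; monolayer integrity checked by Lucifer Yellow rejection. Cells washed and pre-equilibrated 1 h in HBSS pH 7.4, then dosed with compound in HBSS pH 7.4. Incubation was 1 h for MDCK and 2 h for Caco-2. Samples lyophilized and quantified by RapidFire MS/MS with internal standard. Duplicates. Papp = (dQ/dt)/(C0·A).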

Structure (SMILES) | Activity [1] | Activity [2] | Activity [3] | Activity [4] | Activity [5] | Activity [6] | IC50 [7] | remaining at 2 h, 2 µM [8] | efflux ratio at 2 h, 10 µM [9] | Activity [10] | IC50 [11] | Activity [12] | Activity [13] | IC50 [14] | Activity [15] | IC50 [16] | Activity [17] | remaining at 0.5 h, 2 µM [18] | Activity [19] | Activity [20] | other results
C=C(/C=C/c1ccc([N+](=O)[O-])cc1)[C@@H]1CC[C@]2(C(=O)O)CC[C@]3(C)[C@H](CC[C@@H]4[C@@]5(C)CC[C@H](O)C(C)(C)[C@@H]5CC[C@]43C)[C@@H]12 | 57.61% | Active | 9.6% | Active | 29.57% | 34.98% | 15.7 µM | 71.5% | 2.5 | 90.9% | 19.5 µM | Active | inactive | 23.4 µM | 28.44% | 3.6 µM | 4.07% | 79.1% | 2.9% | 6.54% | recovery at 1 h, 10 µM [21]: 58.5%; Activity [22]: 0.93%; Activity [23]: 43.17%; Activity [24]: Active; Activity [25]: 2.4%; IC50 [26]: 18.6 µM; PPB (% bound) at 4 h, 10 µM [27]: 68.1%; recovery at 1 h, 10 µM [28]: 56.7%; Activity [29]: 25.04%; Papp at 1 h, 10 µM [30]: 4.3 nm/s
C=C(/C=C/c1cccc(Cl)c1)[C@@H]1CC[C@]2(C(=O)O)CC[C@]3(C)[C@H](CC[C@@H]4[C@@]5(C)CC[C@H](O)C(C)(C)[C@@H]5CC[C@]43C)[C@@H]12 | 37.93% | Active | 4.7% | Active | 49.79% | 18.97% | 15.2 µM | 77.7% | 2.64 | 91.9% | 17.3 µM | Active | inactive | 25.6 µM | 42.75% | 3.2 µM | 11.37% | 87.9% | 1.5% | 5.66% | recovery at 1 h, 10 µM [21]: 42.1%; Activity [22]: 1.52%; Activity [23]: 35.56%; Activity [24]: Active; Activity [25]: 2.1%; IC50 [26]: 16.4 µM; PPB (% bound) at 4 h, 10 µM [27]: 79%; recovery at 1 h, 10 µM [28]: 104%; Activity [29]: 9.13%; Papp at 1 h, 10 µM [30]: 224 nm/s
